Source: the array DNA melting data of Ke et al. (doi:10.1101/2024.01.08.574731)

Legend:
[1] = folding enthalpy; higher = less favourable; fluorescence melt of hairpins on a sequencing array, two-state fit; details: sodium 0.088 M
Summary of the method: (§1)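 With Cy3 and quencher oligos annealed, library hairpins on a sequenced MiSeq flow cell were imaged for Cy3 fluorescence in 50 mM Na-HEPES pH 8.0, 25 mM NaCl, in 2.5 °C steps up to 60 °C. Melting temperature and folding enthalpy were derived from bootstrapped two-state fits of signals normalised to pre-quench Cy3 and to control constructs. Four replicates were combined by inverse variance, with fitted temperatures raised by 9.35 °C to match UV melts.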

[2] = melting temperature; fluorescence melt of hairpins on a sequencing array, two-state fit, raised by 9.35 °C to match UV melts; details: sodium 0.088 M
Summary of the method: as §1

Sequence | folding enthalpy [1] [kcal/mol] | Tm [2] [°C]
GCAGGCGGAAACGTCTGC ((((.((....)).)))) | -35.3 | 63.1
GGATATCGAAAGATTCC (((.(((....)))))) | -25.9 | 39.5
GTTACTGAAAAGTAAC ((((((....)))))) | -33.8 | 49.4
GGTCCAGCGAAAGCTACC (((..(((....)))))) | -10.7 | 30.1
GCCCGGCGAAAGCGTGGC (((..((....))..))) | -20.2 | 57.9
GTGAAGGCGAAAGCCCAC (((..(((....)))))) | -15.6 | 46.7
GGACTGGCGAAAGCCTCC (((..(((....)))))) | -9.14 | 31.6
GGCTTTGGAAACAAAGCC (((((((....))))))) | -34.1 | 68.3
GATCTGGCCCAGATC ((((((...)))))) | -35.1 | 49.7
GCCCTGCGAAAGCTGAGC ((.(.((....)).).)) | -13.9 | 47.2
GTTGCTGGAAACGGCAAC (((((.(....).))))) | -43.6 | 55.2
GCGGTGCGAAAGCTCGGC ((.(.((....)).).)) | -19.1 | 51
GGTGTCGGAAACGATGCC ((..(((....)))..)) | -26.7 | 49.4
AGGGAGAAATCCCT (((((....))))) | -18.6 | 42
GCTCGCGAAAGCGTAAGC ((((((....)))..))) | -13.4 | 51.3
GCGACGGGAAACCGTCAC (.(((((....))))).) | -13 | 48.7
GATCAACAAATTGATC ((((((....)))))) | -31.3 | 36.4
CGGGCCCGGAAACGGCCG (((..(((....)))))) | -13.3 | 50.3
GTAGAGCGAAAGCTTAC (((.(((....)))))) | -12.8 | 38.5
GATCCGTAGCGGATC ((((((...)))))) | -35.6 | 56
GAGTCCGGAAACGGACCC (.(((((....))))).) | -9.42 | 46.2
GGTGGAGGAAACTCTGCC ((..(((....)))..)) | -27 | 42
GGCCTTGGAAACAAGACC ((.((((....)))).)) | -29.1 | 44.7
GCATTGCGAAAGCCTTGC (((..((....))..))) | -25 | 39.3

Sequence | folding enthalpy [1] [kcal/mol] | Tm [2] [°C]
GATCCTTTTGAGGATC ((((((....)))))) | -36.9 | 54.1
GGCCAGCGAAAGCTAGCC (((.(((....))).))) | -29.6 | 56.4
GATCGACTTTCGATC ((((((...)))))) | -22.2 | 51.7
GATCTGGCTCCAGATC ((((((....)))))) | -39.4 | 53.1
GATCATTCGCATGATC ((((((....)))))) | -34 | 47.5
GATCATCTCCATGATC ((((((....)))))) | -32.9 | 46.8
GCCTGAGGAAACTTGGGC (((..((....))..))) | -29 | 42.3
GCGTCGCGAAAGCAATGC ((.(.((....)).).)) | -21.6 | 43.9
GCGATCCGTCGC ((((....)))) | -24.6 | 51.6
GGCCACCGAAAGGTTGCC (((.(((....))).))) | -44.3 | 58.1
GATCATCGGAATGATC ((((((....)))))) | -38.9 | 45.8
GACCCTGGAAACAGAGTC (((.(((....))).))) | -29.5 | 36.6
GGGGGCGGAAACACCCCC (((((.(....).))))) | -39.3 | 56.9
GCCTGGCGAAAGCTGGGC (((..((....))..))) | -28.2 | 64.4
GCGGAAGGAAACTTCTGC ((.((((....)))).)) | -44.6 | 51.4
GTTGGGGGAAACCTCAAC ((((.((....)).)))) | -32 | 47.8
GCTAAGCGAAAGCTTCGC ((.((((....)))).)) | -20.9 | 53.8
GCGAATCTCGC ((((...)))) | -19.7 | 47.4
GAAACCGAAAGGTACTTC ((((((....)))..))) | -17.8 | 34.6
GCGAGGCGAAAGCGTTGC ((.(.((....)).).)) | -18.6 | 55.5
GGCGACGAAAGTCCGCC ((((((....))).))) | -32.2 | 63.6
GATTGCGAAAGCAAATC ((((((....))).))) | -15.9 | 50.2
GCCCAGCGAAAGCGGAGC ((.(.((....)).).)) | -12.7 | 53.1
